The values below come from publication PMC3158287 (Nature chemical biology, 2011).

Series [1] concerns human cancer cell lines. Particulars: cited from earlier work.
For series [2], the target named is T1, OSBP (Homo sapiens, UniProt P22059).
T1 sequence (P22059 1-807): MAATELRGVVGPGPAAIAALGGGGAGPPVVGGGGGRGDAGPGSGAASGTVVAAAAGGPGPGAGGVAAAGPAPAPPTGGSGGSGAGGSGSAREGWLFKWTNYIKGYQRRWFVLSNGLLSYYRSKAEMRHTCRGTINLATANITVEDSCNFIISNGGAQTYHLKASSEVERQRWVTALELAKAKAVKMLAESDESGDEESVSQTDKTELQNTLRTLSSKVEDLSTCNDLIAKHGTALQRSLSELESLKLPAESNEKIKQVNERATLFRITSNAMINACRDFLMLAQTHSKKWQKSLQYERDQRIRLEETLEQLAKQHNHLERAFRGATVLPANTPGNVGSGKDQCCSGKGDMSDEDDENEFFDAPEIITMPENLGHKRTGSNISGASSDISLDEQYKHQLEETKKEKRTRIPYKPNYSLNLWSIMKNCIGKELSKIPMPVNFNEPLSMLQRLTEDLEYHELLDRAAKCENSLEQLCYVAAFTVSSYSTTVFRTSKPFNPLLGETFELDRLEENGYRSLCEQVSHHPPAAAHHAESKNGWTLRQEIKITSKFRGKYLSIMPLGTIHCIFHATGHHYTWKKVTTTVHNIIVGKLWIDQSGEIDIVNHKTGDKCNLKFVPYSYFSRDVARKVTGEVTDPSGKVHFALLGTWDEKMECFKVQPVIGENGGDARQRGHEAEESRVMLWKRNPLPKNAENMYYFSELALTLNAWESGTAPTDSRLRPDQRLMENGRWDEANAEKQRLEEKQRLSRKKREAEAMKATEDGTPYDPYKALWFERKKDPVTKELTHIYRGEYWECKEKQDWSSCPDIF
Kind of series: OSBP localization by immunofluorescence microscopy, A549. Particulars: A549 cells. It counts as cell-based. The gist of the method: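 Cells on coverslips were grown 72 h, then given test compound or vehicle (4 h for HCT-116). They were fixed 10 min in 3.7% formaldehyde/PBS and permeabilised 5 min in 0.5% Triton X-100. Blocking used Image-iT FX, then 1% BSA/PBS. Rabbit anti-OSBP (N-terminus) and mouse anti-p230 were applied overnight at 4 °C, then Alexa Fluor secondaries for 60 min with Hoechst 33258. Imaging was by confocal microscopy.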

The subject of series [3] is HCT-116 cells. Kind of series: Suppression of antiproliferative activity by 25-OHC coadministration. It counts as cell-based, human. Particulars: HCT-116 and HeLa cell lines. The gist of the method:
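HCT-116 p21+/+ and p21−/− cells were seeded in 96-well plates and rested 24 h. A time-zero plate was read with CellTiter-Blue (resazurin) after 90 min at 37 °C, fluorescence 544 nm ex / 590 nm em. Serially diluted test compound was added as 4× solution. Viability was re-read at 48 h and GI50 derived. For coadministration, 10 μM 25-OHC was added with test compound at 250 nM or 10 nM.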

Series [4] deals with T1, OSBP. Kind of series: OSBP protein levels by western blotting. The format is cell-based. Particulars: HCT-116 cells; 25-OHC 10 μM. The gist of the method:
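HCT-116 cells were treated with test compound at 50 nM or 10 nM over a time course including 24 h. Some samples also received proteasome inhibitor MG-132 or lactacystin. OSBP was measured by western blotting with polyclonal rabbit anti-OSBP (N-terminus) antibody. Data are n = 3, compared with vehicle-treated cells by two-tailed Student's t-test.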
On the technique in general: A western blot detects proteins with antibodies after separation by electrophoresis.

Series [5] deals with HeLa cells overexpressing wild-type OSBP. Kind of series: Overexpression-viability assay, wild-type OSBP-Myc-His. It counts as cell-based, human. Particulars: 48 h, versus lacZ.
Series [6] relates to HCT-116 p21^−/− cells stably transfected with shOSBP or shNT. Kind of series: OSBP shRNA knockdown and dose-shift experiment. Particulars: 72 h. It counts as cell-based, human. Put shortly:
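HCT-116 p21−/− cells were stably transfected with OSBP-targeting or nontargeting shRNA in the pSIREN-RetroQ vector. […] Values are mean ± s.d. of 3–4 experiments, compared with shNT cells by two-tailed Student's t-test.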

Series [7] concerns HeLa cells overexpressing ORP4L. Kind of series: Overexpression-viability assay, ORP4L-Myc-His. It counts as cell-based, human. Particulars: 48 h, versus lacZ.
The test system of series [8] is sphingomyelin biosynthesis in CHO-K1 cells. Kind of series: Sphingomyelin biosynthesis, [3H]serine pulse labeling, CHO-K1. It counts as cell-based, Chinese hamster.

Peptide text beside a SMILES is read from it. * marks the point of attachment. Cbz = O=C(OCc1ccccc1)*

As for `COc1cc(/C=C/c2cc(O)c(C/C=C(\C)CCC=C(C)C)c(O)c2)cc2c1O[C@]1(C)C[C@@H](O)[C@@H](O)C(C)(C)[C@H]1C2` [schweinfurthin B], in series [1], the “GI50 (half-maximal inhibitory concentration)” value is reported as “nanomolar range”. Besides, in series [2], the OSBP localization entry is “perinuclear OSBP staining similar to that seen with 25-OHC”.

`C[C@H]1CCC/C=C/[C@@H]2C[C@H](O)C[C@H]2[C@H](O)/C=C/C(=O)O1` [brefeldin A, reference compound]: in series [3], the “Effect of 25-OHC coadministration on antiproliferative activity” value is “did not affect”.

For `CC(C)C[C@@H](C=O)NC(=O)[C@H](CC(C)C)NC(=O)[C@H](CC(C)C)NC(=O)OCc1ccccc1` [MG-132, reference compound] (Cbz-Leu-Leu-Leu-aldehyde), the “Effect on OSBP levels (compound alone)” value in series [4] is listed as “did not affect OSBP concentrations”.

As for `CC(=O)O[C@H]1C(=O)[C@@]2(C)[C@H]([C@H](OC(=O)c3ccccc3)[C@]3(O)C[C@H](OC(=O)[C@H](O)[C@@H](NC(=O)c4ccccc4)c4ccccc4)C(C)=C1C3(C)C)[C@]1(OC(C)=O)CO[C@@H]1C[C@@H]2O` [taxol, reference compound], the “Desensitization factor by OSBP overexpression (relative GI30)” value in series [5] is given as “not affected”. In addition, in series [3], the “Effect of 25-OHC coadministration on antiproliferative activity” value is “did not affect”. In addition, the “Sensitization by OSBP shRNA knockdown (GI50 shift shOSBP vs shNT)” value in series [6] is “not affected”. In addition, in series [7], the “Desensitization factor by ORP4L overexpression (relative GI30)” value is “not affected”. The “Inhibition of sphingomyelin biosynthesis (control cytotoxic / ER stress agents)” value in series [8] is given as “did not occur”.

Turning to `C/C=C(/C)C(=O)O[C@H]1C(C)=C2[C@H]([C@@H]1OC(=O)CCCCCCC)[C@@](C)(OC(C)=O)C[C@H](OC(=O)CCC)[C@@]1(O)[C@H]2OC(=O)[C@@]1(C)O` [thapsigargin], in series [8], the “Inhibition of sphingomyelin biosynthesis (control cytotoxic / ER stress agents)” value was “did not occur”.

With `CC(=O)N[C@@H](CSC(=O)[C@]1([C@@H](O)C(C)C)NC(=O)[C@H](C)[C@@H]1O)C(=O)O` [lactacystin, reference compound], the “Effect on OSBP levels (compound alone)” value in series [4] is listed as “did not affect OSBP concentrations”.
